# According to ChEMBL document CHEMBL1128448, “Synthesis and antifungal activity of new azole derivatives containing an N-acylmorpholine ring” (1995):
# How the values were obtained:
# Aspergillus fumigatus = test: In vitro evaluation of minimum inhibitory concentration against Aspergillus fumigatus 33; format: functional; settings: Aspergillus fumigatus; read-out: MIC
# Outline: (§1)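 Stocks are 800 μg/mL in 50% ethanol. Each plate gets 10 μL of inoculum at 10^5 cfu/mL. Incubation at 25 °C, 48 h for yeasts and 120 h for dermatophytes and molds. Organisms are ATCC strains or clinical isolates.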
# Aspergillus niger = test: In vitro evaluation of minimum inhibitory concentration against Aspergillus niger 18; format: functional; settings: Aspergillus niger; read-out: MIC; outline: as §1
# Candida albicans [1] = test: In vitro evaluation of minimum inhibitory concentration against Candida albicans 76; format: functional; settings: Candida albicans; read-out: MIC; outline: as §1
# Candida albicans [2] = test: Evaluation of In vitro antifungal activity against Candida albicans 2.01 by broth macro dilution method; format: functional
# Outline: (§2)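 Yeast MIC and MFC by broth macrodilution per NCCLS M27-P in RPMI-1640 buffered with 0.165 M MOPS. Fluconazole in sterile water, other drugs in DMSO. C. parapsilosis ATCC 22019 is the reference strain in each run. MIC is the lowest concentration with turbidity ≤ the 80% inhibition standard. For MFC, 0.04 mL from clear tubes is plated on Sabouraud agar; MFC is the lowest concentration giving ≤1 colony.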
# Candida albicans [3] = test: Evaluation of In vitro antifungal activity against Candida albicans 31 by broth macro dilution method; format: functional; outline: as §2
# Candida albicans [4] = test: Evaluation of In vitro antifungal activity against Candida albicans 406 by broth macro dilution method; format: functional; outline: as §2
# Candida albicans [5] = test: Evaluation of In vitro antifungal activity against Candida albicans ATCC 10231 by broth macro dilution method; format: functional; outline: as §2
# Candida albicans [6] = test: Evaluation of In vitro antifungal activity against Candida albicans C52 by broth macro dilution method; format: functional; outline: as §2
# Candida albicans [7] = test: Evaluation of […] antifungal activity against Candida albicans 60 by broth macro dilution method; format: functional; outline: as §2
# [8] = tested on: Meyerozyma guilliermondii; test: Evaluation of In vitro antifungal activity against Candida guilliermondii 26 by broth macro dilution method; format: functional; outline: as §2
# [9] = tested on: Meyerozyma guilliermondii; test: In vitro evaluation of minimum inhibitory concentration against Candida guilliermondii 26; format: functional; settings: Meyerozyma guilliermondii; read-out: MIC; outline: as §1
# Pichia kudriavzevii [10] = test: Evaluation of In vitro antifungal activity against Candida krusei 70 by broth macro dilution method; format: functional; outline: as §2
# Pichia kudriavzevii [11] = test: In vitro evaluation of minimum inhibitory concentration against Candida krusei 70; format: functional; settings: Pichia kudriavzevii; read-out: MIC; outline: as §1
# Kluyveromyces marxianus [12] = test: Evaluation of In vitro antifungal activity against Candida pseudotropicalis ATCC 28838 by broth macro dilution method; format: functional; outline: as §2
# Kluyveromyces marxianus [13] = test: Evaluation of In vitro antifungal activity against yeasts by broth macro dilution method; format: functional; outline: as §2
# Candida parapsilosis [14] = test: Evaluation of In vitro antifungal activity against Candida parapsilosis ATCC 22019 by broth macro dilution method; format: functional; settings: Lodderomyces parapsilosis; outline: as §2
# Candida parapsilosis [15] = test: Evaluation of In vitro antifungal activity against Candida parapsilosis C292 by broth macro dilution method; format: functional; settings: Lodderomyces parapsilosis; outline: as §2
# Candida parapsilosis [16] = test: Evaluation of In vitro antifungal activity against Candida parapsilosis C74 by broth macro dilution method; format: functional; settings: Lodderomyces parapsilosis; outline: as §2
# Candida parapsilosis [17] = test: In vitro evaluation of minimum inhibitory concentration against Candida parapsilosis 61; format: functional; settings: Lodderomyces parapsilosis; read-out: MIC; outline: as §1
# Candida tropicalis [18] = test: Evaluation of In vitro antifungal activity against Candida tropicalis 2.11 by broth macro dilution method; format: functional; outline: as §2
# Candida tropicalis [19] = test: Evaluation of In vitro antifungal activity against Candida tropicalis 50 by broth macro dilution method; format: functional; outline: as §2
# Cryptococcus neoformans [20] = test: Evaluation of In vitro antifungal activity against Cryptococcus neoformans 74 by broth macro dilution method; format: functional; outline: as §2
# Cryptococcus neoformans [21] = test: Evaluation of In vitro antifungal activity against Cryptococcus neoformans 87 by broth macro dilution method; format: functional; outline: as §2
# Mus sp. [22] = test: In vivo evaluation of % survival rate after peroral administration on 3rd day at dose 0.5 mg/kg; format: functional; settings: route oral
# Mus sp. [23] = test: In vivo evaluation of % survival rate after peroral administration on 3rd day at dose 1 mg/kg; format: functional; settings: Mus sp., po
# Mus sp. [24] = test: In vivo evaluation of % survival rate after peroral administration on 5th day at dose 0.5 mg/kg; format: functional; settings: route oral
# Mus sp. [25] = test: In vivo evaluation of % survival rate after peroral administration on 5th day at dose 1 mg/kg; format: functional; settings: Mus sp., po
# Mus musculus = test: In vivo evaluation of % survival rate after peroral administration on 7th day at dose 0.5 mg/kg; format: functional; settings: Mus musculus, po
# Mus sp. [26] = test: In vivo evaluation of % survival rate after peroral administration on 7th day at dose 1 mg/kg; format: functional; settings: Mus sp., po
# Mus sp. [27] = test: In vivo evaluation of % survival rate after peroral administration on 9th day at dose 1 mg/kg; format: functional; settings: Mus sp., po
# Microsporum canis = test: In vitro evaluation of minimum inhibitory concentration against Microsporum canis 47; format: functional; settings: Microsporum canis; read-out: MIC; outline: as §1
# Nannizzia gypsea = test: In vitro evaluation of minimum inhibitory concentration against Microsporum gypseum 22; format: functional; settings: Nannizzia gypsea; read-out: MIC; outline: as §1
# Nakaseomyces glabratus = test: Evaluation of In vitro antifungal activity against Torulopsis glabrata 78 by broth macro dilution method; format: functional; outline: as §2
# Trichophyton benhamiae = test: In vitro evaluation of minimum inhibitory concentration against Trichophyton mentagrophytes 23; format: functional, Arthroderma benhamiae; settings: Trichophyton benhamiae; read-out: MIC; outline: as §1
# Trichophyton rubrum = test: In vitro evaluation of minimum inhibitory concentration against Trichophyton rubrum 90; format: functional; settings: Trichophyton rubrum; read-out: MIC; outline: as §1
# Pichia kudriavzevii [28] = test: Evaluation of In vitro antifungal activity against Candida krusei C64 by broth macro dilution method; format: functional; outline: as §2
# Candida parapsilosis [29] = test: Evaluation of In vitro antifungal activity against Candida parapsilosis 2.07 by broth macro dilution method; format: functional; settings: Lodderomyces parapsilosis; outline: as §2
# Candida parapsilosis [30] = test: Evaluation of In vitro antifungal activity against Candida parapsilosis ATCC 141095 by broth macro dilution method; format: functional; settings: Lodderomyces parapsilosis; outline: as §2
# Aspergillus flavus = test: In vitro evaluation of minimum inhibitory concentration against Aspergillus flavus 19; format: functional; settings: Aspergillus flavus; read-out: MIC; outline: as §1
# Candida albicans [31] = test: Evaluation of In vitro antifungal activity against Candida albicans C56 by broth macro dilution method; format: functional; outline: as §2
# Rattus norvegicus = test: In vivo evaluation of antifungal activity against vaginal candidosis in rat at dose 0.25 mg/kg on 15th day; format: functional
# Outline: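 Groups of 10 female Wistar rats given estradiol 25 mg/kg sc on day -5, infected intravaginally with C. albicans by sterile swab on day 0; infection confirmed on day 3 by swab culture (TSB, then Sabouraud agar). Oral dosing once daily on days 3, 4, 5; vehicle controls. Vaginal swabs cultured on days 10 and 15; read-out % cured (culture-negative).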
# Candida albicans [32] = test: Evaluation of In vitro antifungal activity against Candida albicans 60 by broth macro dilution method
structure (smiles),measurement,setting,value
OC(Cn1cncn1)(Cn1cncn1)c1ccc(F)cc1F [FLUCONAZOLE],MIC,Aspergillus fumigatus,> 80 µg/mL
same,MIC,Aspergillus niger,> 80 µg/mL
same,MIC,Candida albicans [1],40 µg/mL
same,MFC,Candida albicans [2],> 64 µg/mL
same,MIC,Candida albicans [2],1 µg/mL
same,MFC,Candida albicans [3],> 64 µg/mL
same,MIC,Candida albicans [3],0.25 µg/mL
same,MFC,Candida albicans [4],> 64 µg/mL
same,MIC,Candida albicans [4],0.25 µg/mL
same,MFC,Candida albicans [5],> 64 µg/mL
same,MIC,Candida albicans [5],2 µg/mL
same,MFC,Candida albicans [6],> 64 µg/mL
same,MIC,Candida albicans [6],0.25 µg/mL
same,MIC,Candida albicans [7],0.5 µg/mL
same,MIC,[8],8 µg/mL
same,MIC,[9],10 µg/mL
same,MFC,Pichia kudriavzevii [10],> 64 µg/mL
same,MIC,Pichia kudriavzevii [10],32 µg/mL
same,MIC,Pichia kudriavzevii [11],> 80 µg/mL
same,MFC,Kluyveromyces marxianus [12],32 µg/mL
same,MIC,Kluyveromyces marxianus [13],0.5 µg/mL
same,MFC,Candida parapsilosis [14],> 64 µg/mL
same,MIC,Candida parapsilosis [14],4 µg/mL
same,MFC,Candida parapsilosis [15],> 64 µg/mL
same,MIC,Candida parapsilosis [15],1 µg/mL
same,MFC,Candida parapsilosis [16],2 µg/mL
same,MIC,Candida parapsilosis [16],0.25 µg/mL
same,MIC,Candida parapsilosis [17],20 µg/mL
same,MFC,Candida tropicalis [18],> 64 µg/mL
same,MIC,Candida tropicalis [18],1 µg/mL
same,MFC,Candida tropicalis [19],> 64 µg/mL
same,MIC,Candida tropicalis [19],8 µg/mL
same,MFC,Cryptococcus neoformans [20],1 µg/mL
same,MIC,Cryptococcus neoformans [20],0.5 µg/mL
same,MFC,Cryptococcus neoformans [21],> 64 µg/mL
same,MIC,Cryptococcus neoformans [21],8 µg/mL
same,survival at 0.5 mg/kg,Mus sp. [22],100%
same,survival at 1 mg/kg,Mus sp. [23],100%
same,survival at 0.5 mg/kg,Mus sp. [24],90%
same,survival at 1 mg/kg,Mus sp. [25],96%
same,survival at 0.5 mg/kg,Mus musculus,20%
same,survival at 1 mg/kg,Mus sp. [26],52%
same,survival at 1 mg/kg,Mus sp. [27],6%
same,MIC,Microsporum canis,> 80 µg/mL
same,MIC,Nannizzia gypsea,> 80 µg/mL
same,MFC,Nakaseomyces glabratus,> 64 µg/mL
same,MIC,Nakaseomyces glabratus,32 µg/mL
same,MIC,Trichophyton benhamiae,> 80 µg/mL
same,MIC,Trichophyton rubrum,> 80 µg/mL
same,MFC,Pichia kudriavzevii [28],> 64 µg/mL
same,MIC,Pichia kudriavzevii [28],64 µg/mL
same,MFC,Candida parapsilosis [29],> 64 µg/mL
same,MIC,Candida parapsilosis [29],1 µg/mL
same,MFC,Candida parapsilosis [30],> 64 µg/mL
same,MIC,Candida parapsilosis [30],2 µg/mL
same,MIC,Aspergillus flavus,> 80 µg/mL
same,MFC,Candida albicans [31],> 64 µg/mL
same,MIC,Candida albicans [31],0.5 µg/mL
same,Cure rate,Rattus norvegicus,25%
same,MFC,Candida albicans [32],> 64 µg/mL
